pIC50: −log10 of the molar value. In brackets after ≈: the same amount, converted by molar mass.
Tests used:
[1] = test system: Mycobacterium tuberculosis; assay: Antimicrobial activity against Mycobacterium tuberculosis H37RvMA under GAST/Fe medium assessed as growth inhibition after 14 days by alamar blue assay; type: functional; details: 336 h
Summary of the method: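 Broth microdilution in GAST/Fe medium against fully virulent Mtb H37RvMa or its derived strains (cytochrome bd oxidase deletion ΔcydKO; qcrB Ala317Thr point mutant). Plates were incubated 14 days, growth was read by Alamar Blue, and MIC90 was taken as the potency value.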

[2] = Kinetic solubility in FaSSIF at pH 6.5 after 2 hours at 25 degC by shake flask method; type: physicochemical; details: read-out: Kinetic_solubility
[3] = Metabolic stability in human liver microsomes assessed as residual compound at 0.1 uM after 30 mins by LC-MS/MS method in presence or absence of NADPH; type: ADME; details: read-out: Stability
[4] = Metabolic stability in rat liver microsomes assessed as residual compound at 0.1 uM after 30 mins by LC-MS/MS method in presence or absence of NADPH; type: ADME; details: read-out: Stability
[5] = Metabolic stability in mouse liver microsomes assessed as residual compound at 0.1 uM after 30 mins by LC-MS/MS method in presence or absence of NADPH; type: ADME; details: read-out: Stability
Vero = assay: Cytotoxicity against African green monkey Vero cells assessed as cell viability by MTT assay; type: cell-based; details: Chlorocebus sabaeus
Summary of the method: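 VERO kidney epithelial cells from African green monkey were exposed to compounds at concentrations up to 100 μM, and IC₅₀ was reported.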

[6] = test system: Mycobacterium tuberculosis; assay: Antimicrobial activity against GFP expressing recombinant Mycobacterium tuberculosis H37RvMA under GAST/Fe medium assessed as growth inhibition after 14 days by broth microdilution method; type: functional; details: 336 h
[7] = Metabolic stability in human liver S9 fractions assessed as residual compound at 0.1 uM after 40 mins by LC-MS/MS method in presence or absence of NADPH; type: ADME; details: read-out: Stability
[8] = Intrinsic clearance in mouse liver microsomes assessed per mg of protein at 0.1 uM by LC-MS/MS method in presence or absence of NADPH; type: ADME
[9] = test system: Mycobacterium tuberculosis; assay: Antimicrobial activity against GFP expressing recombinant Mycobacterium tuberculosis H37RvMA under 7H9 medium assessed as growth inhibition after 14 days by broth microdilution method; type: functional; details: 336 h
[10] = Half life in human plasma at 0.1 uM by LC-MS/MS method; type: ADME, cell-free
[11] = Octanol-phosphate buffer partition coefficient, log D of the compound at 100 uM at pH 7.4 after 3 hrs by shake flask method; type: physicochemical
Liver microsome [12] = assay: Intrinsic clearance in human liver microsomes assessed per mg of protein at 0.1 uM by LC-MS/MS method in presence or absence of NADPH; type: ADME
Liver microsome [13] = assay: Intrinsic clearance in rat liver microsomes assessed per mg of protein at 0.1 uM by LC-MS/MS method in presence or absence of NADPH; type: ADME
Plasma = assay: Drug metabolism in C57/BL6 mouse plasma treated with 7-Amino-2-benzyl-4-methyl-6-(3-methyl-1,2,4-oxadiazol-5-yl)-1H-pyrrolo[3,4-c]pyridine-1,3(2H)-dione by LC-MS analysis; type: ADME, cell-free
Liver = assay: Drug level in BALB/c mouse liver microsomes treated with 7-Amino-2-benzyl-4-methyl-6-(3-methyl-1,2,4-oxadiazol-5-yl)-1H-pyrrolo[3,4-c]pyridine-1,3(2H)-dione at 10 uM after 1 hr by LC-MS analysis; type: ADME
[14] = test system: Mycobacterium tuberculosis; assay: Antimicrobial activity against clinical isolates of Mycobacterium tuberculosis SAWC 3385 Cas1/Delhi under 7H9 medium assessed as growth inhibition after 14 days by alamar blue assay; type: functional; details: 336 h
[15] = test system: Mycobacterium tuberculosis; assay: Antimicrobial activity against clinical isolates of Mycobacterium tuberculosis SAWC 3906 Atyp-beijing under 7H9 medium assessed as growth inhibition after 14 days by alamar blue assay; type: functional; details: 336 h
[16] = test system: Mycobacterium tuberculosis; assay: Antimicrobial activity against clinical isolates of Mycobacterium tuberculosis SAWC 3933 LCC under 7H9 medium assessed as growth inhibition after 14 days by alamar blue assay; type: functional; details: 336 h
[17] = test system: Mycobacterium tuberculosis; assay: Antimicrobial activity against clinical isolates of Mycobacterium tuberculosis SAWC 2371 Haarlem under 7H9 medium assessed as growth inhibition after 14 days by alamar blue assay; type: functional; details: 336 h

SMILES	MIC90 [1] [µM]	solubility kinetic at 2 h [2] [µM]	other results
Cc1noc(-c2nc(C)c3c(c2N)C(=O)N(Cc2ccc(S(C)(=O)=O)cc2)C3=O)n1	0.31 (≈ 0.133 µg/mL)	< 5	–
Cc1nc(C(=O)NO)c(N)c2c1C(=O)N(Cc1ccccc1)C2=O	> 160	–	remaining at 0.5 h, 0.1 µM [3]: 80%; remaining at 0.5 h, 0.1 µM [4]: 46%; remaining at 0.5 h, 0.1 µM [5]: 58%
Cc1noc(-c2nc(C)c3c(c2N)C(=O)N(Cc2ccccc2F)C3=O)n1	0.3 (≈ 0.11 µg/mL)	< 5	–
Cc1noc(-c2nc(C)c3c(c2N)C(=O)N(Cc2ccc(F)cc2)C3=O)n1	0.31 (≈ 0.114 µg/mL)	< 5	–
Cc1noc(-c2nc(C)c3c(c2N)C(=O)N(Cc2ccc(C(F)(F)F)cc2)C3=O)n1	20 (≈ 8.35 µg/mL)	< 5	–
Cc1nc(-c2nc(C(F)(F)F)no2)c(N)c2c1C(=O)N(Cc1ccccc1)C2=O	20 (≈ 8.07 µg/mL)	< 5	remaining at 0.5 h, 0.1 µM [3]: 100%; remaining at 0.5 h, 0.1 µM [4]: 83%; pIC50 (Vero): < 4.00; remaining at 0.5 h, 0.1 µM [5]: 20%
COC(=O)c1nc(C)c2c(c1N)C(=O)N(Cc1ccccc1)C2=O	0.15 (≈ 0.0488 µg/mL)	7.4 (≈ 2.41 µg/mL)	–
Cc1noc(-c2nc(C)c3c(c2N)C(=O)N(Cc2ccc(Cl)cc2)C3=O)n1	0.62 (≈ 0.238 µg/mL)	< 5	–
Cc1noc(-c2nc(C)c3c(c2N)C(=O)N(Cc2cccc(OC(F)(F)F)c2)C3=O)n1	0.0637 (≈ 0.0276 µg/mL)	6.3 (≈ 2.73 µg/mL)	MIC90 [6]: 0.052 µM; remaining at 40 min, 0.1 µM [7]: 93%; CLint [8]: 65.7 µL/min/mg; MIC90 [9]: > 20 µM; pIC50 (Vero): < 4.00; half-life at 0.1 µM [10]: > 6 h; logD at 3 h, 100 µM [11]: 3.64; CLint (Liver microsome [12]): 15.4 µL/min/mg; CLint (Liver microsome [13]): 32.4 µL/min/mg
Cc1noc(-c2nc(C)c3c(c2N)C(=O)N(Cc2ccc(-n4cccn4)cc2)C3=O)n1	40 (≈ 16.6 µg/mL)	< 5	–
Cc1noc(-c2nc(C)c3c(c2N)C(=O)N(Cc2ccc(SC(F)(F)F)cc2)C3=O)n1	1.2 (≈ 0.539 µg/mL)	< 5	–
Cc1noc(-c2nc(C)c3c(c2N)C(=O)N(Cc2ccc(C#N)cc2)C3=O)n1	> 160	< 5	–
Cc1noc(-c2nc(C)c3c(c2N)C(=O)N(Cc2ccc(Cl)cn2)C3=O)n1	2.5 (≈ 0.962 µg/mL)	< 5	–
Cc1nnc(-c2nc(C)c3c(c2N)C(=O)N(Cc2ccccc2)C3=O)o1	> 160	< 5	remaining at 0.5 h, 0.1 µM [3]: 63%; remaining at 0.5 h, 0.1 µM [4]: 50%; pIC50 (Vero): < 4.00; remaining at 0.5 h, 0.1 µM [5]: 57%
Cc1noc(-c2nc(C)c3c(c2N)C(=O)N(Cc2ccccc2C(F)(F)F)C3=O)n1	> 160	< 5	–
Cc1noc(-c2nc(C)c3c(c2N)C(=O)N(C(C)c2ccccc2)C3=O)n1 (stereo unspecified)	1.25 (≈ 0.454 µg/mL)	10.9 (≈ 3.96 µg/mL)	–
Cc1noc(-c2nc(C)c3c(c2N)C(=O)N(Cc2ccccc2Cl)C3=O)n1	1.25 (≈ 0.48 µg/mL)	< 5	–
Cc1noc(-c2nc(C)c3c(c2N)C(=O)N(Cc2ccc(N4CCCC4=O)cc2)C3=O)n1	> 160	< 5	–
CCOC(=O)c1ncc2c(c1N)C(=O)N(Cc1ccccc1)C2=O	20 (≈ 6.51 µg/mL)	–	–
Cc1noc(-c2nc(C)c3c(c2N)C(=O)N(Cc2ccc(Oc4ccc(F)cc4)cc2)C3=O)n1	< 0.156	23.8 (≈ 10.9 µg/mL)	–
Cc1noc(-c2nc(C)c3c(c2N)C(=O)N(Cc2ccc(Br)cc2)C3=O)n1	< 0.156	< 5	–
Cc1noc(-c2nc(C)c3c(c2N)C(=O)N(Cc2ccc(OC(F)F)cc2)C3=O)n1	< 0.156	< 5	–
Cc1nc(C(=O)N(C)C)c(N)c2c1C(=O)N(Cc1ccccc1)C2=O	> 160	172 (≈ 58.2 µg/mL)	remaining at 0.5 h, 0.1 µM [3]: 72%; remaining at 0.5 h, 0.1 µM [4]: 51%; pIC50 (Vero): < 4.00; remaining at 0.5 h, 0.1 µM [5]: 47%

SMILES	MIC90 [1] [µM]	solubility kinetic at 2 h [2] [µM]	other results
Cc1nc(C(N)=O)c(N)c2c1C(=O)N(Cc1ccccc1)C2=O	> 160	< 5	Drug metabolism (Plasma): metabolite_detected; Drug metabolism (Liver): metabolite_detected
COc1ccccc1CN1C(=O)c2c(C)nc(-c3nc(C)no3)c(N)c2C1=O	0.31 (≈ 0.118 µg/mL)	< 5	–
CO[C@H]1/C=C/O[C@@]2(C)Oc3c(C)c(O)c4c(O)c(c(/C=N/N5CCN(C)CC5)c(O)c4c3C2=O)NC(=O)/C(C)=C\C=C\[C@H](C)[C@H](O)[C@@H](C)[C@@H](O)[C@@H](C)[C@H](OC(C)=O)[C@@H]1C [RIFAMPIN]	0.009 (≈ 0.00741 µg/mL)	–	–
CCCOC(=O)c1nc(C)c2c(c1N)C(=O)N(Cc1ccccc1)C2=O	< 0.156	< 5	remaining at 0.5 h, 0.1 µM [3]: 3.4%; remaining at 0.5 h, 0.1 µM [4]: 3.3%; remaining at 0.5 h, 0.1 µM [5]: 8.8%
Cc1noc(-c2nc(C)c3c(c2N)C(=O)N(Cc2ccc(-c4ccncc4)cc2)C3=O)n1	160 (≈ 68.2 µg/mL)	< 5	–
Cc1noc(-c2nc(C)c3c(c2N)C(=O)N(Cc2ccc(N(C)C)cc2)C3=O)n1	20 (≈ 7.85 µg/mL)	7.4 (≈ 2.9 µg/mL)	–
Cc1noc(-c2nc(C)c3c(c2N)C(=O)N(Cc2cccc(F)c2)C3=O)n1	< 0.156	< 5	–
CCOC(=O)c1nc(C)c2c(c1N)C(=O)N(c1ccccc1)C2=O	> 160	5 (≈ 1.63 µg/mL)	–
Cc1nc(C(=O)OC2CC2)c(N)c2c1C(=O)N(Cc1ccccc1)C2=O	1.25 (≈ 0.439 µg/mL)	202 (≈ 71 µg/mL)	remaining at 0.5 h, 0.1 µM [3]: 61%; remaining at 0.5 h, 0.1 µM [4]: 9.6%; remaining at 0.5 h, 0.1 µM [5]: 36%
Cc1noc(-c2nc(C)c3c(c2N)C(=O)N(Cc2ccc(CO)cc2)C3=O)n1	0.62 (≈ 0.235 µg/mL)	< 5	–
Cc1noc(-c2nc(C)c3c(c2N)C(=O)N(Cc2ccncc2)C3=O)n1	20 (≈ 7.01 µg/mL)	26.4 (≈ 9.25 µg/mL)	–
CCOC(=O)c1nc(C)c2c(c1N)C(=O)N(Cc1ccccc1)C2O (stereo unspecified)	0.144 (≈ 0.0492 µg/mL)	41.5 (≈ 14.2 µg/mL)	remaining at 0.5 h, 0.1 µM [3]: 99%; remaining at 0.5 h, 0.1 µM [4]: 81%; pIC50 (Vero): < 4.00; remaining at 0.5 h, 0.1 µM [5]: 89%
Cc1nc(C(=O)NC#N)c(N)c2c1C(=O)N(Cc1ccccc1)C2=O	> 160	185 (≈ 62 µg/mL)	remaining at 0.5 h, 0.1 µM [3]: 99%; remaining at 0.5 h, 0.1 µM [4]: 92%; Drug metabolism (Plasma): metabolite_detected; Drug metabolism (Liver): metabolite_detected; remaining at 0.5 h, 0.1 µM [5]: 95%
CNC(=O)c1nc(C)c2c(c1N)C(=O)N(Cc1ccccc1)C2=O	> 160	41 (≈ 13.3 µg/mL)	–
Cc1nc(C#N)c(N)c2c1C(=O)N(Cc1ccccc1)C2=O	> 160	< 5	remaining at 0.5 h, 0.1 µM [3]: 98%; remaining at 0.5 h, 0.1 µM [4]: 100%; remaining at 0.5 h, 0.1 µM [5]: 99%
Cc1noc(-c2nc(C)c3c(c2N)C(=O)N(CC2CCNCC2)C3=O)n1	> 160	160 (≈ 57 µg/mL)	–
Cc1noc(-c2nc(C)c3c(c2N)C(=O)N(Cc2ccc(OC(F)(F)F)cc2)C3=O)n1	0.62 (≈ 0.269 µg/mL)	< 5	–
Cc1noc(-c2nc(C)c3c(c2N)C(=O)N(Cc2ccc(C(N)=O)cc2)C3=O)n1	> 160	< 5	–
COc1cccc(CN2C(=O)c3c(C)nc(-c4nc(C)no4)c(N)c3C2=O)c1	< 0.156	< 5	MIC90 [14]: 0.075 µM (≈ 0.0285 µg/mL); MIC90 [15]: 0.075 µM (≈ 0.0285 µg/mL); MIC90 [16]: 0.15 µM (≈ 0.0569 µg/mL); MIC90 [17]: 0.3 µM (≈ 0.114 µg/mL)
Cc1noc(-c2nc(C)c3c(c2N)C(=O)N(Cc2cccc(C(F)(F)F)c2)C3=O)n1	< 0.156	< 5	–
Cc1noc(-c2nc(C)c3c(c2N)C(=O)N(CC2CCOCC2)C3=O)n1	20 (≈ 7.15 µg/mL)	5.7 (≈ 2.04 µg/mL)	–
COC(=O)c1nc(C)c2c(c1N)C(O)N(Cc1ccccc1)C2=O (stereo unspecified)	2.5 (≈ 0.818 µg/mL)	200 (≈ 65.5 µg/mL)	remaining at 0.5 h, 0.1 µM [3]: 55%; remaining at 0.5 h, 0.1 µM [4]: 70%; pIC50 (Vero): < 4.00; remaining at 0.5 h, 0.1 µM [5]: 69%
COc1ccc(CN2C(=O)c3c(C)nc(-c4nc(C)no4)c(N)c3C2=O)cc1	< 0.156	< 5	–
